Laboratory results as given in ChEMBL document CHEMBL1144245, “Discovery of 4-aryl-2-oxo-2H-chromenes as a new series of apoptosis inducers using a cell- and caspase-based high-throughput screening assay” (Bioorg Med Chem Lett, 2008).

Assays:
T47D [1] = assay: Induction of apoptosis in human T47D cells assessed as caspase 3 activation by HTS assay; assay type: functional, cell-based
HCT-116 = assay: Induction of apoptosis in human HCT 116 cells assessed as caspase 3 activation by HTS assay; assay type: functional, cell-based
SNU-398 [2] = assay: Induction of apoptosis in human SNU398 cells assessed as caspase 3 activation by HTS assay; assay type: functional, cell-based
SNU-398 [3] = assay: Growth inhibition of human SNU398 cells; assay type: functional
Procedure, shortened: (§1)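 Growth inhibition assay in T47D, HCT116 and SNU398 cells, run in 96-well format. GI50 reported as mean ± SEM of three or more experiments.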

[4] = Growth inhibition of human HCT 116 cells; assay type: functional; procedure, shortened: as §1
T47D [5] = assay: Growth inhibition of human T47D cells; assay type: functional; procedure, shortened: as §1

Compound	EC50 (T47D [1])	EC50 (HCT-116)	EC50 (SNU-398 [2])	GI50 (SNU-398 [3])	GI50 (T47D [5])	GI50 [4]
COc1cc(C2C(C#N)=C(N)Oc3cc(N(C)C)ccc32)cc2c1OCO2 (stereo not given)	73 nM					
Cc1cncc(-c2c(C#N)c(=O)oc3c2ccc2c3ccn2C)c1	19 nM	16 nM	14 nM			
Cn1ccc2c3oc(=O)c(C#N)c(-c4cccc(Br)c4)c3ccc21	24 nM	14 nM	9.6 nM			
COc1cc(OC)cc(-c2c(C#N)c(=O)oc3cc(OC)ccc23)c1	17 nM	18 nM	15 nM			
COc1cccc(-c2c(C#N)c(=O)oc3cc(OC)ccc23)c1	53 nM	59 nM	29 nM			
Cn1ccc2c3oc(=O)c(C#N)c(-c4cccc([N+](=O)[O-])c4)c3ccc21	43 nM	13 nM	9.5 nM			

Further lines, with some results ahead:

EC50 (T47D [1])	EC50 (HCT-116)	EC50 (SNU-398 [2])	GI50 (SNU-398 [3])	GI50 (T47D [5])	Compound	GI50 [4]
24 nM	20 nM	13 nM			COc1cc(OC)cc(-c2c(C#N)c(=O)oc3c2ccc2c3ccn2C)c1	
27 nM	27 nM	17 nM	7.9 nM	25 nM	COc1cc(-c2c(C#N)c(=O)oc3c2ccc2c3ccn2C)cc2c1OCO2	26 nM
820 nM	990 nM	490 nM	440 nM	630 nM	COc1cc(-c2c(C#N)c(=O)oc3cc(N)ccc23)cc(Br)c1OC	630 nM
280 nM	400 nM	260 nM	150 nM	620 nM	COc1cc(-c2c(C#N)c(=O)oc3cc(N(C)C)ccc23)cc(Br)c1OC	460 nM
6900 nM	9400 nM	5500 nM			COc1cc(-c2c(C#N)c(=O)oc3cc(Cl)ccc23)cc(Br)c1OC	
3000 nM	4800 nM	2500 nM			COc1cc(-c2c(C#N)c(=O)oc3c2ccc2cnccc23)cc(Br)c1OC	
43 nM	20 nM	17 nM			COc1cccc(-c2c(C#N)c(=O)oc3c2ccc2c3ccn2C)c1	
42 nM	41 nM	26 nM			COc1ccc2c(-c3cc(Br)c(OC)c(OC)c3)c(C#N)c(=O)oc2c1	
13 nM	10 nM	6 nM	0.3 nM	0.7 nM	COc1cc(-c2c(C#N)c(=O)oc3c2ccc2c3ccn2C)cc(Br)c1OC	0.9 nM
